Hits are enriched below; roughly 2.8% of the tested compounds scored in any of these assays.
EP2 antag = inhibitors of human EP2 prostaglandin E2 receptor; P43116; C6 glioma cells expressing human EP2, cAMP TR-FRET; cells stimulated with saturating PGE2; inhibition, % at 25 µM; 0.52% of 260,000 active; AID 1422;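 active means percent inhibition above 40 after rounding to a whole number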;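 further: rat C6 glioma host cells with rolipram phosphodiesterase inhibitor present; the protocol text gives 20 µM as final concentration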
NPY Y2 blocker = NPY-Y2 (human) receptor antagonism | P49146 | NPY-Y2 expressing cells, antagonist mode | inhibition, % at 2.7 µM | 0.99% of 140,000 active | AID 793; in the data active means inhibition above about 17%;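 further: 0% = vehicle with agonist challenge and 100% = reference antagonist with challenge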
EP2 mod = modulators of human EP2 prostaglandin E2 receptor; induction, % at 25 µM; P43116; AID 940; EP2-expressing cells, cAMP HTRF FRET, PGE2 co-stimulation; 0.83% of 260,000 active;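 active means compounds whose cAMP rise, as percent of the full-agonist control response, exceeds 60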;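 further: rat C6 glioma line stably carrying human EP2 under a CMV promoter; the protocol text gives 20 µM as final concentration; 100% = response of wells given 1 µM PGE2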
NPY-Y1 PAM-ag = potentiates or activates human NPY-Y1 receptor; P25929; NPY-Y1 expressing cells, potentiator/agonist activation; activation, % at 3.6 µM; 0.37% of 220,000 active; AID 1304; in the data active means activation above about 33%, passing the limit was not always enough;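 further: cells stimulated with NPY at EC10 then isoproterenol at EC100; 0% = low agonist plus stimulus and 100% = saturating agonist plus stimulus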
Target sequence (P25929 whole entry, looked up): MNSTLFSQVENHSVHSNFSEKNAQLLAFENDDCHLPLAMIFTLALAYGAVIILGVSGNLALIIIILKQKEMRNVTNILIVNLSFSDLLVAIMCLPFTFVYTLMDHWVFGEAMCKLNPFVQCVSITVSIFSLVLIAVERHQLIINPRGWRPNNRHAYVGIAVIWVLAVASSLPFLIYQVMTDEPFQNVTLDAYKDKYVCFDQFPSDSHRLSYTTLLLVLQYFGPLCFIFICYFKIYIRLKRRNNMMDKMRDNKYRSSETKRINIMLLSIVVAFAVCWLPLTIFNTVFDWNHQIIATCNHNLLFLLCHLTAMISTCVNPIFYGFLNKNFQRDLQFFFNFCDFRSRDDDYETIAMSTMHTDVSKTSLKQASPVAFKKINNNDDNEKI
NPY2 pot ag = potentiates or activates human NPY-Y2 receptor; P49146; cells expressing NPY-Y2, potentiator/agonist read-out; activation, % at 3.6 µM; 0.45% of 220,000 active; AID 1359; in the data active means activation above about 27%;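 further: cells stimulated with NPY near EC25 plus isoproterenol at EC100; 0% = vehicle plus submaximal agonist and 100% = vehicle plus saturating agonist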
NPY-Y1 antag = NPY-Y1 (human) receptor antagonism; P25929; HEK293-CNG Y1 cells, membrane potential fluorescence; NPY at EC95, then isoproterenol; inhibition, % at 3.6 µM; 1% of 200,000 active; AID 1040;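 active means inhibition above the campaign mean inhibition of all tested compounds plus 3 SD, cut at about 20% in these data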;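 further: 0% = DMSO wells given NPY plus isoproterenol and 100% = isoproterenol alone without NPY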
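Test system: HEK293 cells co-expressing NPY Y1 receptor and cyclic-nucleotide gated channel; Also added: NPY (25 nM), isoproterenol (1 µM), Ro 20-1724 (25 µM); Compound dosing: one concentration, 3.6 µM, in 0.4% DMSO; Timing: dye 3 h, compound 60 min room temperature, stimulation 45 min; Technique: Membrane-potential fluorescent dye readout.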
EP2 cAMP induct = EP2 receptor cAMP induction, counter-screens negative; 47% of 1,300 active; shares compounds with EP2 mod; calls only at 20 µM (by protocol); C6 glioma EP2 cells, cAMP HTRF induction; plus low (about EC15) PGE2 agonist;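 active means cAMP induction above 50% in the main assay while under 30% in all four parallel counter assays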;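 further: rat C6 glioma cells stably expressing human EP2 receptor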
An asterisk follows results filed as active; i = inactive; . = no result given; + = active, no number.

SMILES | EP2 antag | NPY Y2 blocker | EP2 mod | NPY-Y1 PAM-ag | NPY2 pot ag | NPY-Y1 antag | EP2 cAMP induct
c1ccc(-c2ccccc2-c2nc(-c3cccnc3)no2)cc1 | 9 | 5 | 72* | -26 | -3 | 8 | +
O=C1N2c3ccccc3CCc3cccc(c32)C1(O)C(F)(F)F (centres undefined) | 10 | 2 | 79* | -12 | 15 | 2 | i
Cc1nc2c(c(C)nn2-c2ccccc2)c(C)c1Cl | 7 | 2 | 77* | -28 | -2 | 8 | i
COc1ccc(C(=O)COC(=O)C(CCSC)NS(=O)(=O)c2ccc(Cl)cc2)cc1 (centres undefined) | 9 | 7 | 70* | -14 | -4 | 2 | i
CCCCOc1ccccc1Cn1c(=O)oc2ccccc21 | 8 | 2 | 62* | -1 | 5 | 13 | +
c1cncc(-c2nc(NCCCN3CCOCC3)c3c4c(sc3n2)CCC4)c1 | 8 | . | -38 | -6 | -13 | 18 | .
O=C(CN1CCN(Cc2ccccc2)CC1)Nc1ccccc1-c1ccccc1 | 18 | . | 66* | 5 | 0 | 6 | i
CCOc1ccccc1COC(=O)c1cccc(-n2cnnn2)c1 | 6 | -2 | 71* | -13 | -16 | 7 | i
COc1ccc(CN2CCN(S(=O)(=O)Cc3ccccc3)CC2)c(OC)c1OC | 14 | . | -101 | . | . | . | .
Cn1c(C(=O)N2CCCc3ccccc32)cc2sccc21 | 9 | 5 | 66* | 9 | -8 | 6 | +
COc1ccc(-c2noc(-c3ccccc3C(=O)Nc3cccnc3)n2)cc1 | 4 | 3 | 50 | -5 | -16 | -1 | +
N#CN=C1SCCS1 | 13 | -2 | 66* | 1 | 14 | -2 | i
CCOc1ccc(-n2c(=O)[nH]c3c(C(N)=O)nc(C)nc32)cc1 | . | . | -14 | . | . | . | .
CCC(CC)c1nnc(NC(=O)c2ccc(OC(C)=O)cc2)s1 | 17 | . | -7 | . | . | . | .
N#CC1=C(N)SC(N)=C(C#N)C1c1ccoc1 | 34 | 3 | 68* | -34 | 1 | 0 | i
C[C@H](Cn1nnc2ccccc21)NC(=O)c1cc2ccccc2oc1=O | 9 | . | -13 | . | . | . | .
CCOC(=O)/C=C1\NC(C)(C)Cc2cc(OC)c(OC)cc21 | 1 | 0 | 28 | 4 | -19 | -3 | .
Cc1cc(O)c(C=O)c2c1C(=O)Oc1c(C)c(O)c3c(c1O2)C(O)OC3=O (centres undefined) | 13 | . | 51 | . | . | . | i
Cc1ccc(Cl)cc1NC(=S)N(Cc1ccco1)C(C)c1cccs1 (centres undefined) | 5 | . | 63* | -13 | -1 | 12 | i
O=C1COc2ccc(C(=O)N(CC(=O)NC3CCCC3)Cc3ccc(Cl)cc3)cc2N1 | 5 | . | -5 | . | . | . | .
CCOC(=O)c1sc2nc3c(SCC(=O)O)cc(C(=O)c4ccccc4O)cn3c(=O)c2c1C | 1 | . | 54 | -5 | -10 | -1 | .
Cc1ccc(CN2C3=NCCCN3c3ccccc32)cc1 | 16 | 9 | -6 | -40 | -14 | 11 | .
Cc1cc(SCC(=O)c2ccccc2)nc2ccccc12 | 12 | . | 57 | . | . | . | i
O=C(O)c1ccc(-n2nc(C(F)(F)F)c3c2-c2ccoc2CC3)cc1 | 8 | 4 | -14 | 1 | 18 | 2 | .
CC(C)n1c(=O)oc2cc(S(=O)(=O)NCC3Cc4ccccc4O3)ccc21 (centres undefined) | 3 | . | -63 | . | . | . | .
SMILES | EP2 antag | NPY Y2 blocker | EP2 mod | NPY-Y1 PAM-ag | NPY2 pot ag | NPY-Y1 antag | EP2 cAMP induct
CCCn1c2ccccc2c2nc3ccccc3nc21 | 20 | 1 | 78* | -11 | -14 | 11 | +
COc1ccc2c3c([nH]c2c1)C1CC2C(CC(O)C(OC)C2C(=O)O)CN1CC3 (centres undefined) | 13 | . | -17 | 0 | -21 | . | .
CCCC(=O)NNC(=O)c1c(O)c2ccccc2n(C)c1=O | 11 | . | -49 | . | . | . | .
Clc1ccc(Cl)c(-c2ccc(/C=N/c3ncn[nH]3)o2)c1 | 30 | 4 | 71* | 7 | 6 | -1 | i
COc1cccc(C(=O)Nc2cccc(OCC(=O)O)c2)c1 | 6 | 6 | 93* | -15 | -11 | 6 | +
O=c1cc(N2CCCCC2)c(-c2ccccc2)nn1Cc1ccccc1 | 9 | . | 82* | -2 | -4 | -1 | +
O=C(O)CCSc1ccc2ccccc2n1 | 10 | 16 | 80* | -36 | -38 | 6 | i
CCOC(=O)CCCCCCCCCCCCC1C=CCC1 (centres undefined) | 10 | . | 54 | . | . | . | +
COC(=O)C(CCSC)NS(=O)(=O)c1ccc(Cl)cc1 (centres undefined) | 10 | . | 24 | 16 | -5 | -3 | .
Cc1ccc2cc(C)c3nnc(SCC(=O)c4ccc(F)cc4)n3c2c1C | 16 | . | 6 | . | . | . | .
O=C1NN(c2ccc(Br)cc2)C(=O)/C1=C/c1cccs1 | 12 | . | -70 | . | . | . | .
O=C(NC1CCN(Cc2nnnn2C2CCCCC2)CC1)c1ccc(F)cc1 | 5 | . | -21 | . | . | . | .
C[C@H](NC(=O)c1nc[nH]c1C(=O)NCCCCCNC(=O)OC(C)(C)C)C(=O)OCc1ccccc1 | 8 | . | -32 | -11 | -1 | 4 | .
CCOC(=O)C1=NN(c2ccc(C)cc2)C2(S1)SC(C(C)=O)=C(C)N2c1ccccc1 (centres undefined) | 5 | 7 | 74* | -10 | -2 | 13 | +
Cc1ccc(N=N/C(=C\O)C(=O)c2ccc(Cl)cc2)cc1 | 6 | . | 89* | 12 | 18 | 2 | +
O=C(O)C1(P(=O)(c2ccc(Cl)cc2)c2ccc(Cl)cc2)CC1 | 6 | . | 6 | -2 | 13 | -5 | .
CCOC(=O)c1c(-c2ccc(C)cc2)csc1NC(=O)CCN1CC(C)OC(C)C1 (centres undefined) | 6 | 8 | 86* | -30 | -26 | 6 | +
Cc1occc1-c1nn(C2CCN(C(=O)C3CCCCC3)CC2)c(=O)o1 | 8 | . | -13 | . | . | . | .
Cc1ccccc1-n1c(Cn2c(=O)sc3ccccc32)nnc1SCC(=O)N1CCCC1 | . | 5 | 56 | 5 | -12 | 1 | i
O=C(/C=C/Nc1ccccc1Oc1ccccc1)c1ccco1 | 8 | . | 65* | -29 | -16 | -1 | i
O=C1NC2(CCN(C(=O)c3cccnc3)CC2)Nc2ccccc21 | 8 | . | -4 | . | . | . | .
C/C(CCc1oc2ccccc2c1-c1ccc(C)o1)=N/O | 4 | 3 | 75* | 0 | -7 | 3 | +
O=C(COC(=O)c1nsc(Cl)c1Cl)NCc1ccc2c(c1)OCO2 | 3 | . | -25 | . | . | . | .

Screening results as filed in PubChem.
